Active and inactive are the calls of the source. No cut-off for these calls is given here.
Experiments:
[1] = Cytotoxicity against human HepG2.2.15 cells after 9 days by MTT assay; type: cell-based, HepG2 2.2.15; conditions: read-out: TC50
In short: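 HepG2.2.15 cells were treated as in the antiviral assay (RPMI 1640, 2% FBS, daily renewal), with untreated controls on each plate. Viability after 9 days of treatment was read from neutral red uptake as absorbance at 510 nm relative to untreated cells. TC50 is the 50% cytotoxic concentration.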

Hepatitis B virus [2] = test: Antiviral activity against HBV assessed as inhibition of viral e-antigen production by enzyme immunoassay; type: functional, organism-based
In short: (§1)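 Confluent HepG2.2.15 cells were treated with varied doses in RPMI 1640 plus 2% FBS, with fresh medium and drug each day for 8 days. Secreted HBeAg or HBsAg in the supernatant was measured by semiquantitative enzyme immunoassay, giving a 50% inhibitory concentration (IC50).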

[3] = Selectivity index, ratio of TC50 for human HepG2.2.15 cells to IC50 for HBV e-antigen production
In short: (§2)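 SI = TC50/IC50. TC50 is the 50% cytotoxic concentration in HepG2.2.15 cells by neutral red uptake after 9 days. IC50 comes from the 8-day HepG2.2.15 treatment in RPMI 1640 with 2% FBS, read by Southern blot for DNA or by enzyme immunoassay for secreted HBeAg or HBsAg.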

[4] = Selectivity index, ratio of TC50 for human HepG2.2.15 cells to IC50 for HBV DNA replication; in short: as §2
Hepatitis B virus [5] = test: Antiviral activity against HBV assessed as inhibition of viral DNA replication by Southern blot; type: functional, organism-based
In short: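 Confluent HepG2.2.15 cultures were dosed across a range of concentrations in RPMI 1640 with 2% FBS. Medium and compound were renewed daily for 8 days. Intracellular HBV DNA was quantified by Southern blot hybridization and IC50 was taken as the 50% inhibitory concentration.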

Hepatitis B virus [6] = test: Antiviral activity against HBV assessed as inhibition of viral surface-antigen production at <60 uM by enzyme immunoassay; type: functional, organism-based
Hepatitis B virus [7] = test: Antiviral activity against HBV assessed as inhibition of viral surface-antigen production by enzyme immunoassay; type: functional, organism-based; in short: as §1
[8] = Selectivity index, ratio of TC50 for human HepG2.2.15 cells to IC50 for HBV surface antigen production; in short: as §2

Row | IC50 (Hepatitis B virus [2]) | IC50 (Hepatitis B virus [5]) | IC50 (Hepatitis B virus [7]) | Compound | CC50 at 216 h [1] | Ratio [3] | Ratio [4] | Activity (Hepatitis B virus [6]) | Ratio [8]
1 | 16.4 µM | 9.4 µM | – | CCOC(=O)c1cc2c(Cn3ccnc3)c(O)c(OC)cc2nc1CSc1ccc(F)c(F)c1 | 133 µM | 8.1 | 14.1 | – | –
2 | – | 12.5 µM | – | CCOC(=O)c1cc2c(Cn3ccnc3)c(O)c(OC)cc2nc1C[S+]([O-])c1ccc(F)c(F)c1 (configuration not stated) | 90.8 µM | – | 7.3 | – | –
3 | – | 311 µM | – | Nc1ccn([C@@H]2CS[C@H](CO)O2)c(=O)n1 [LAMIVUDINE] | 2210 µM | – | 7.1 | – | –
4 | – | 45.2 µM | – | CCOC(=O)c1cc2c(CN3CCCCC3)c(O)c(OC)cc2nc1CSc1ccccc1 | 60.7 µM | – | 1.3 | inactive | –
5 | – | 24.1 µM | – | CCOC(=O)c1cc2c(CN3CCCCC3)c(O)c(OC)cc2nc1CSc1ccc(F)c(F)c1 | 135 µM | – | 5.6 | – | –
6 | – | – | – | CCOC(=O)c1cc2c(CN3CCCC3)c(O)c(OC)cc2nc1CSc1ccccn1 | 17.5 µM | – | – | – | –
7 | 65.1 µM | – | – | CCOC(=O)c1cc2c(Cn3ccnc3)c(O)c(OC)cc2nc1CSc1cccc(OC)c1 | 186 µM | 2.9 | – | – | –
8 | 10.9 µM | – | 5.8 µM | CCOC(=O)c1cc2c(CN3CCOCC3)c(O)c(OC)cc2nc1CSc1ccc(F)c(F)c1 | 79.7 µM | 7.3 | – | – | 13.7
9 | – | 5.3 µM | – | CCOC(=O)c1cc2c(CN3CCCC3)c(O)c(OC)cc2nc1C[S+]([O-])c1ccc(F)c(F)c1 (configuration not stated) | 16.5 µM | – | 3.1 | – | –
10 | 98.1 µM | 4.7 µM | 26.2 µM | CCOC(=O)c1cc2c(Cn3ccnc3)c(O)c(OC)cc2nc1C[S+]([O-])c1ccc(F)cc1 (configuration not stated) | 160 µM | 1.6 | 34.1 | – | 6.1
11 | – | 21.9 µM | 36.5 µM | CCOC(=O)c1cc2c(CN(C)C)c(O)c(OC)cc2nc1C[S+]([O-])c1ccc(F)cc1 (configuration not stated) | 90.4 µM | – | 4.1 | – | 2.5
12 | – | – | 11.2 µM | CCOC(=O)c1cc2c(CN3CCN(C)CC3)c(O)c(OC)cc2nc1CSc1ccc(F)c(F)c1 | 55.3 µM | – | – | – | 4.9
13 | 9.3 µM | 10.2 µM | 8.5 µM | CCOC(=O)c1cc2c(CN3CCCC3)c(O)c(OC)cc2nc1CSc1ccc(F)cc1 | 47.3 µM | 5.1 | 4.6 | – | 5.6
14 | – | 32.8 µM | 17.4 µM | CCOC(=O)c1cc2c(CN(C)C)c(O)c(OC)cc2nc1CSc1ccc(F)cc1 | 120 µM | – | 3.7 | – | 6.9
15 | 21.1 µM | 10.7 µM | 25.1 µM | CCOC(=O)c1cc2c(CN3CCCC3)c(O)c(OC)cc2nc1C[S+]([O-])c1ccc(F)cc1 (configuration not stated) | 166 µM | 7.9 | 15.5 | – | 6.6
16 | 16.2 µM | 30.6 µM | – | CCOC(=O)c1cc2c(Cn3ccnc3C)c(O)c(OC)cc2nc1CSc1ccc(F)cc1 | 78.5 µM | 4.8 | 2.6 | – | –
17 | – | 41.7 µM | 42.8 µM | CCOC(=O)c1cc2c(Cn3ccnc3)c(O)c(OC)cc2nc1CSc1ccc(F)cc1 | 202 µM | – | 6.2 | – | 6
18 | – | – | – | CCOC(=O)c1cc2c(Cn3ccnc3)c(O)c(OC)cc2nc1CSc1ccc(OC)c(OC)c1 | 189 µM | – | – | – | –
19 | – | – | – | CCOC(=O)c1cc2c(CN3CCCC3)c(O)c(OC)cc2nc1C[S+]([O-])c1ccccn1 (configuration not stated) | 9.4 µM | – | – | – | –
20 | 20.5 µM | – | – | CCOC(=O)c1cc2c(CN(C)C)c(O)c(OC)cc2nc1CSc1ccccc1OC | 58.5 µM | 2.9 | – | – | –
21 | – | – | 33.1 µM | CCOC(=O)c1cc2c(Cn3ccnc3)c(O)c(OC)cc2nc1C[S+]([O-])c1cccc(OC)c1 (configuration not stated) | 194 µM | – | – | – | 5.9

From ChEMBL document CHEMBL1157455, “Synthesis and anti-hepatitis B virus evaluation of novel ethyl 6-hydroxyquinoline-3-carboxylates in vitro” (Bioorg Med Chem, 2008)
